Reference: ChEMBL document CHEMBL1155468, “Syntheses and evaluation of anticonvulsant profile and teratogenicity of novel amide derivatives of branched aliphatic carboxylic acids with 4-aminobenzensulfonamide” (J Med Chem, 2010)
Activity calls are given as the source filed them. The rule behind the calls is not given here.

Assays:
Mus musculus [1] = experiment: Teratogenic effect in SWV mouse assessed as resorptions at 141 mg/kg, ip administered on morning of day 8 of gestation; assay type: toxicity, organism-based; design: dose 141 mg/kg, route intraperitoneal; settings: in vivo
How it was run: (§1)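 SWV inbred mice: two-month-old nulligravid females mated overnight with males and checked for vaginal plugs next morning; gestation onset taken as 10 p.m. the previous night. On gestation day 8.5 each dam got one ip injection, 0.55–2.7 mmol/kg, in 25% aqueous Cremophor EL (vehicle controls dosed alike), 10 μL/g body weight. Litters and implants tallied; resorptions and live fetuses reported as counts with percentages.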

Mus musculus [2] = experiment: Anticonvulsant activity in CF1 albino mouse assessed as inhibition of maximal electroshock-induced seizures at 30 mg/kg, ip after 0.5 hrs; assay type: functional, organism-based; design: dose 30 mg/kg
How it was run: (§2)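 Test compounds suspended in 0.5% methylcellulose and given ip to adult male CF no. 1 albino mice (18-25 g) at 0.01 mL/g body weight before maximal electroshock challenge.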

Rattus norvegicus [3] = experiment: Anticonvulsant activity in po dosed rat assessed as inhibition of maximal electroshock-induced seizures
Mus musculus [4] = experiment: Anticonvulsant activity in CF1 albino mouse assessed as inhibition of maximal electroshock-induced seizures at 30 mg/kg, ip after 4 hrs; assay type: functional, organism-based; design: dose 30 mg/kg; how it was run: as §2
Mus musculus [5] = experiment: Anticonvulsant activity in CF1 albino mouse assessed as inhibition of subcutaneous pentylenetetrazole-induced seizures at 100 mg/kg, ip after 4 hrs; assay type: functional, organism-based; design: dose 100 mg/kg
How it was run: (§3)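 Adult male CF no. 1 albino mice (18-25 g) dosed ip with compound suspended in 0.5% methylcellulose (0.01 mL/g). Convulsant: pentylenetetrazol dissolved in 0.9% saline as a 0.85% solution for mice, given subcutaneously.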

Rattus norvegicus [6] = experiment: Anticonvulsant activity in Sprague-Dawley rat assessed as inhibition of maximal electroshock-induced seizures at 30 mg/kg, po after 15 mins
Mus musculus [7] = experiment: Neurotoxicity in CF1 albino mouse assessed as motor impairment at 300 mg/kg, ip after 4 hrs; assay type: toxicity, organism-based; design: dose 300 mg/kg, route intraperitoneal; settings: in vivo
Mus musculus [8] = experiment: Teratogenic effect in SWV mouse assessed as fetuses with neural tube deffects at 282 mg/kg, ip administered on morning of day 8 of gestation; assay type: toxicity, organism-based; design: dose 282 mg/kg, route intraperitoneal; settings: in vivo
How it was run: (§4)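 Two-month-old nulligravid SWV females were mated overnight and checked for vaginal plugs the next morning; gestation onset was set at 10 p.m. the previous night. On gestation day 8.5, each dam received a single ip injection (0.55-2.7 mmol/kg range) or vehicle (25% aqueous Cremophor EL) at 10 μL/g body weight. Litters were scored for implants, resorptions, live and dead fetuses, and fetuses with neural tube defects.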

Mus musculus [9] = experiment: Teratogenic effect in SWV mouse assessed as live fetuses at 141 mg/kg, ip administered on morning of day 8 of gestation; assay type: toxicity, organism-based; design: dose 141 mg/kg, route intraperitoneal; settings: in vivo; how it was run: as §4
Mus musculus [10] = experiment: Anticonvulsant activity in CF1 albino mouse assessed as inhibition of maximal electroshock-induced seizures at 300 mg/kg, ip after 4 hrs; assay type: functional, organism-based; design: dose 300 mg/kg; how it was run: as §2
Rattus norvegicus [11] = experiment: Anticonvulsant activity in Sprague-Dawley rat assessed as inhibition of maximal electroshock-induced seizures at 30 mg/kg, po after 4 hrs
Mus musculus [12] = experiment: Anticonvulsant activity in CF1 albino mouse assessed as inhibition of subcutaneous pentylenetetrazole-induced seizures at 300 mg/kg, ip after 4 hrs; assay type: functional, organism-based; design: dose 300 mg/kg; how it was run: as §3
Mus musculus [13] = experiment: Anticonvulsant activity in CF1 albino mouse assessed as inhibition of subcutaneous pentylenetetrazole-induced seizures at 100 mg/kg, ip after 0.5 hrs; assay type: functional, organism-based; design: dose 100 mg/kg; how it was run: as §3
Mus musculus [14] = experiment: Neurotoxicity in CF1 albino mouse assessed as motor impairment at 100 mg/kg, ip after 4 hrs; assay type: toxicity, organism-based; design: dose 100 mg/kg, route intraperitoneal; settings: in vivo
Mus musculus [15] = experiment: Anticonvulsant activity in CF1 albino mouse assessed as inhibition of subcutaneous pentylenetetrazole-induced seizures at 30 mg/kg, ip after 0.5 hrs; assay type: functional, organism-based; design: dose 30 mg/kg; how it was run: as §3
Mus musculus [16] = experiment: Anticonvulsant activity in CF1 albino mouse assessed as inhibition of subcutaneous pentylenetetrazole-induced seizures at 300 mg/kg, ip after 0.5 hrs; assay type: functional, organism-based; design: dose 300 mg/kg; how it was run: as §3
Mus musculus [17] = experiment: Teratogenic effect in SWV mouse assessed as fetuses with neural tube deffects at 141 mg/kg, ip administered on morning of day 8 of gestation; assay type: toxicity, organism-based; design: dose 141 mg/kg, route intraperitoneal; settings: in vivo; how it was run: as §4
Mus musculus [18] = experiment: Neurotoxicity in CF1 albino mouse assessed as motor impairment at 30 mg/kg, ip after 0.5 hrs; assay type: toxicity, organism-based; design: dose 30 mg/kg, route intraperitoneal; settings: in vivo
Mus musculus [19] = experiment: Anticonvulsant activity in CF1 albino mouse assessed as inhibition of subcutaneous pentylenetetrazole-induced seizures at 30 mg/kg, ip after 4 hrs; assay type: functional, organism-based; design: dose 30 mg/kg; how it was run: as §3
Mus musculus [20] = experiment: Teratogenic effect in SWV mouse assessed as resorptions at 282 mg/kg, ip administered on morning of day 8 of gestation; assay type: toxicity, organism-based; design: dose 282 mg/kg, route intraperitoneal; settings: in vivo; how it was run: as §1
Rattus norvegicus [21] = experiment: Anticonvulsant activity in Sprague-Dawley rat assessed as inhibition of maximal electroshock-induced seizures at 30 mg/kg, po after 30 mins
Mus musculus [22] = experiment: Neurotoxicity in CF1 albino mouse assessed as motor impairment at 30 mg/kg, ip after 4 hrs; assay type: toxicity, organism-based; design: dose 30 mg/kg, route intraperitoneal; settings: in vivo
Mus musculus [23] = experiment: Anticonvulsant activity in CF1 albino mouse assessed as inhibition of maximal electroshock-induced seizures at 300 mg/kg, ip after 0.5 hrs; assay type: functional, organism-based; design: dose 300 mg/kg; how it was run: as §2
Mus musculus [24] = experiment: Teratogenic effect in SWV mouse assessed as live fetuses at 282 mg/kg, ip administered on morning of day 8 of gestation; assay type: toxicity, organism-based; design: dose 282 mg/kg, route intraperitoneal; settings: in vivo; how it was run: as §4
Mus musculus [25] = experiment: Neurotoxicity in CF1 albino mouse assessed as motor impairment at 100 mg/kg, ip after 0.5 hrs; assay type: toxicity, organism-based; design: dose 100 mg/kg, route intraperitoneal; settings: in vivo
Rattus norvegicus [26] = organism: Rattus norvegicus; experiment: Protective index, ratio of TD50 for rat to ED50 for maximal electroshock-induced rat seizure model
Mus musculus [27] = experiment: Teratogenic effect in SWV mouse assessed as live fetuses at 156 mg/kg, ip administered on morning of day 8 of gestation; assay type: toxicity, organism-based; design: dose 156 mg/kg, route intraperitoneal; settings: in vivo; how it was run: as §4
Mus musculus [28] = experiment: Teratogenic effect in SWV mouse assessed as resorptions at 310 mg/kg, ip administered on morning of day 8 of gestation; assay type: toxicity, organism-based; design: dose 310 mg/kg, route intraperitoneal; settings: in vivo; how it was run: as §1
Mus musculus [29] = experiment: Teratogenic effect in SWV mouse assessed as fetuses with neural tube deffects at 310 mg/kg, ip administered on morning of day 8 of gestation; assay type: toxicity, organism-based; design: dose 310 mg/kg, route intraperitoneal; settings: in vivo; how it was run: as §4
Rattus norvegicus [30] = experiment: Neurotoxicity in Sprague-Dawley rat assessed as motor impairment at 30 mg/kg, po after 0.25 to 4 hrs; settings: in vivo
Mus musculus [31] = experiment: Teratogenic effect in SWV mouse assessed as resorptions at 511 mg/kg, ip administered on morning of day 8 of gestation; assay type: toxicity, organism-based; design: dose 511 mg/kg, route intraperitoneal; settings: in vivo; how it was run: as §1
[32] = Teratogenic effect in SWV mouse assessed as dead fetuses at 91 mg/kg, ip administered on morning of day 8 of gestation; settings: in vivo
Mus musculus [33] = experiment: Teratogenic effect in SWV mouse assessed as fetuses with neural tube deffects at 156 mg/kg, ip administered on morning of day 8 of gestation; assay type: toxicity, organism-based; design: dose 156 mg/kg, route intraperitoneal; settings: in vivo; how it was run: as §4
Mus musculus [34] = experiment: Anticonvulsant activity in CF1 albino mouse assessed as inhibition of maximal electroshock-induced seizures at 100 mg/kg, ip after 0.5 hrs; assay type: functional, organism-based; design: dose 100 mg/kg; how it was run: as §2
Mus musculus [35] = experiment: Teratogenic effect in SWV mouse assessed as resorptions at 156 mg/kg, ip administered on morning of day 8 of gestation; assay type: toxicity, organism-based; design: dose 156 mg/kg, route intraperitoneal; settings: in vivo; how it was run: as §1
Mus musculus [36] = experiment: Teratogenic effect in SWV mouse assessed as live fetuses at 310 mg/kg, ip administered on morning of day 8 of gestation; assay type: toxicity, organism-based; design: dose 310 mg/kg, route intraperitoneal; settings: in vivo; how it was run: as §4
[37] = Teratogenic effect in SWV mouse assessed as dead fetuses at 522 mg/kg, ip administered on morning of day 8 of gestation; settings: in vivo, read-out: Ratio TD50/ED50
Mus musculus [38] = experiment: Neurotoxicity in CF1 albino mouse assessed as motor impairment at 300 mg/kg, ip after 0.5 hrs; assay type: toxicity, organism-based; design: dose 300 mg/kg, route intraperitoneal; settings: in vivo
Mus musculus [39] = experiment: Teratogenic effect in SWV mouse assessed as live fetuses at 511 mg/kg, ip administered on morning of day 8 of gestation; assay type: toxicity, organism-based; design: dose 511 mg/kg, route intraperitoneal; settings: in vivo; how it was run: as §1

Structure (SMILES) | Activity (Mus musculus [2]) | ED50 (Rattus norvegicus [3]) | Activity (Mus musculus [4]) | Activity (Mus musculus [5]) | Activity (Mus musculus [7]) | Activity (Mus musculus [10]) | Activity (Mus musculus [12]) | Activity (Mus musculus [13]) | Activity (Mus musculus [14]) | Activity (Mus musculus [15]) | Activity (Mus musculus [16]) | Activity (Mus musculus [18]) | Activity (Mus musculus [19]) | Activity (Mus musculus [22]) | Activity (Mus musculus [23]) | also measured
CC(C)(C)C(=O)Nc1ccc(S(N)(=O)=O)cc1 | inactive | 42.2 mg/kg | inactive | inactive | Non-toxic | Active | inactive | inactive | Non-toxic | inactive | inactive | Non-toxic | inactive | Non-toxic | Active | Activity (Mus musculus [1]): 7.5%; Activity (Rattus norvegicus [6]): inactive; Activity (Mus musculus [8]): 2.7%; Activity (Mus musculus [9]): 93.3%; Activity (Rattus norvegicus [11]): Active; Activity (Mus musculus [17]): 3.7%; Activity (Mus musculus [20]): 8.9%; Activity (Rattus norvegicus [21]): inactive; Activity (Mus musculus [24]): 91.1%
CCCC(CC)C(=O)Nc1ccc(S(N)(=O)=O)cc1 (centres undefined) | inactive | 11.6 mg/kg | inactive | inactive | Non-toxic | Active | inactive | inactive | Non-toxic | inactive | inactive | Non-toxic | inactive | Non-toxic | inactive | Activity (Mus musculus [25]): Non-toxic; Ratio TD50/ED50 (Rattus norvegicus [26]): >43.1; Activity (Mus musculus [27]): 84.3%; Activity (Mus musculus [28]): 72%; Activity (Mus musculus [29]): 13.3%; Activity (Rattus norvegicus [30]): Non-toxic; Activity (Mus musculus [31]): 98.5%; ED50 [32]: 11.6 mg/kg; Activity (Mus musculus [33]): 1%; Activity (Mus musculus [34]): inactive; Activity (Mus musculus [35]): 15.7%; Activity (Mus musculus [36]): 28%; selectivity ratio [37]: 43.1; Activity (Mus musculus [38]): Non-toxic; Activity (Mus musculus [39]): 1.5%
